Scp-1 inhibitor = inhibitors of human Scp-1 phosphatase | Q9GZU7 | Recombinant Scp1, phosphopeptide, malachite green phosphate absorbance | inhibition, % at 20 µM | 0.88% of 340,000 active | AID 493091;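 active means inhibition above about 50% at 20 µM, limit read from the data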;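 further: plate controls were DMSO wells with enzyme for no effect and wells lacking enzyme for full effect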
Target sequence (Q9GZU7 76-261 limits assumed): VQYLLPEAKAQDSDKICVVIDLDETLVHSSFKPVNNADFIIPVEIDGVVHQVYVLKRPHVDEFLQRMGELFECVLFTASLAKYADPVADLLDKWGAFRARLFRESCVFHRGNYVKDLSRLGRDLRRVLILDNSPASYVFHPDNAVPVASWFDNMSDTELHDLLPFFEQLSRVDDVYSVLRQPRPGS
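System: truncated SCP-1 phosphatase (76-261aa); medium: Tris acetate buffer pH 5.5 with MgCl2 and Tween-20; incubation: 45 min room-temperature reaction, 5 min colour, 30 min stabiliser; compound: single 20 µM dose, 1% DMSO; reagent: Phosphorylated 17-residue peptide substrate; read-out: % inhibition at 20 µM; technique: colorimetric free-phosphate detection, absorbance 630 nm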
Rpn11 block = inhibitors of human proteasome Rpn11; AID 588493; 0.59% of 360,000 active; human 26S proteasome, Ub4-pepOG fluorescence polarization; 20S core pre-blocked with epoxomicin; inhibition, % at 20 µM; O00487;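 active means inhibition at 20 µM, scaled to each plate's controls, above about 33%, limit read from the data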
Target sequence (O00487 whole entry, looked up): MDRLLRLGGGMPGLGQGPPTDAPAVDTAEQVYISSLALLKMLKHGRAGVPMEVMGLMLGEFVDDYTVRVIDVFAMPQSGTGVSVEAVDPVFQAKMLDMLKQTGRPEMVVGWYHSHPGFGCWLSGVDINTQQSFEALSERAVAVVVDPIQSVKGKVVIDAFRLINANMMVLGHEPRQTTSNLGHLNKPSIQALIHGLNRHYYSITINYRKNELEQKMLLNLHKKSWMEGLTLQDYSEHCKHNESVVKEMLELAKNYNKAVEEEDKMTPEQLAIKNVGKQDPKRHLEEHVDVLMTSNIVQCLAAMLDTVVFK
SUMO1-SIM PPI = alters human SUMO1 binding to SIM partners; P63165; SUMO1 binding to a labelled peptide, TR-FRET, 1 h; inhibition, % at 20 µM; 0.33% of 360,000 active; in the data active means inhibition above about 37%
Target sequence (P63165 whole entry, looked up): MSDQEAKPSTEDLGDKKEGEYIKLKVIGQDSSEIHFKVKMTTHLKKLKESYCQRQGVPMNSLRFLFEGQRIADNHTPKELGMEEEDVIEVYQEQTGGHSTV
STEP block = STEP (human) phosphatase inhibition; P54829; recombinant STEP, OMFP fluorogenic substrate, fluorescence; inhibition, % at 20 µM; 0.25% of 360,000 active; AID 588621;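 active means inhibition at 20 µM, scaled per plate between control wells, above about 37%, limit read from the data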;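 further: 0% = DMSO with enzyme and substrate and 100% = substrate only without enzyme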
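medium = Bis-Tris buffer pH 6.0, 2.5 mM DTT, 0.005% Tween 20 | test system = STEP (striatal-enriched tyrosine phosphatase) enzyme, cell-free | measure = normalized % inhibition | compound dosing = 20 µM, 1% DMSO | also added = 25 µM OMFP | schedule = reaction 20 min, ambient temperature | measured by = fluorescence read at 480 nm ex / 540 nm em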
LMPTP inh = blocks human LMPTP phosphatase. P24666. recombinant LMPTP-A, OMFP fluorogenic substrate, fluorescence intensity. inhibition, % at 20 µM. 0.22% of 360,000 active;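 active means compounds that cut the enzyme signal by at least half of the control window in the single-dose screen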;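 further: plate controls were DMSO wells with enzyme plus substrate for no effect and substrate without enzyme for full effect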
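Test system: LMPTP-A, protein tyrosine phosphatase of low molecular weight; Input: 0.625 nM enzyme; Incubation: 50 min dark incubation at room temperature; Signal: endpoint fluorescence intensity from OMFP dephosphorylation; Read-out basis: % inhibition versus control wells.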
DNMT1 inh = DNMT1 (human) enzyme inhibition; DNMT1 molecular beacon, Hinp1I cleavage, fluorescence; inhibition (reported as % activation of signal), % at 10 µM; 0.83% of 360,000 active; in the data active means inhibition above about 50%
Starred values were filed as active, the others as inactive; · = no result given; + = active, no number. Rows were chosen to be rich in hits. Some 2.3% of all compounds tested hit in one or more screens of this group.

SMILES | Scp-1 inhibitor | Rpn11 block | SUMO1-SIM PPI | STEP block | LMPTP inh | DNMT1 inh
N#CC(C#N)=NNc1ccc(S(N)(=O)=O)cc1 | 12.4 | 16.4 | 31.1 | 2.1 | 57.3* | 46.4
Clc1ccc(C(c2ccc(Cl)cc2)n2cc[n+](CC(OCc3ccc(Cl)cc3Cl)c3ccc(Cl)cc3Cl)c2)cc1 (configuration not stated) | -0.7 | 104.6* | 80.4* | 8.3 | 32.0 | -54.8
CC1CC2CC(=O)CCC2(C)C2CCC3(C)C(O)CCC3C12 (configuration not stated) | · | -3.0 | 5.8 | 1.1 | -0.5 | -1.4
COc1ccc(-c2nc3ccccc3c(=O)n2-c2ccc(OC)cc2)cc1 | -7.1 | -1.6 | 5.0 | 4.5 | -0.6 | -0.7
CC12Nc3ccccc3C(=O)N1Cc1cnnn1-c1ccccc12 (configuration not stated) | · | · | 5.2 | · | -0.4 | ·
Cc1ccc(N2C(=O)NC(=O)/C(=C\c3ccoc3)C2=O)cc1 | 11.2 | 37.5 | 3.4 | 0.8 | -0.2 | 16.8
O=c1c2ccccc2[se]n1-c1ccccc1 | 101.3* | -0.7 | -7.4 | -2.6 | 0.1 | -1.8
O=C1C(Br)C2CCC1C2C(=O)O (configuration not stated) | · | 3.5 | 5.2 | -5.5 | -0.6 | 3.4
CCCC1(CC(C)CC)C(=O)NC(=O)NC1=O (configuration not stated) | · | -2.9 | 6.3 | 0.0 | -1.3 | 0.7
COc1ccc(OC)c(N2C(=O)/C(=C/c3ccco3)C(=O)NC2=S)c1 | 89.0* | · | · | · | · | ·
CC1Oc2cc3c(-c4c(O)cc(O)c5c(O)c6c(cc45)OC(C)C(C)C6=O)c(O)cc(O)c3c(O)c2C(=O)C1C (configuration not stated) | 9.5 | 23.3 | 43.2* | 5.0 | 13.2 | 60.4*
O=C1NC(=O)C(=Cc2ccc(-c3ccc(F)cc3O)o2)C(=O)N1 | 95.5* | 5.5 | 6.5 | 1.3 | -0.8 | 28.2
COc1ccc(-c2nc3ccccc3c(=O)n2-c2nccs2)cc1 | -9.0 | 4.3 | 41.6* | -5.2 | -1.2 | -9.5
Nc1ccnn1C1CCNCC1 | -8.0 | -6.9 | 0.3 | -2.1 | -6.2 | -3.1
C=CCOC(=O)C1C(C(=O)O)C2(Cl)C(Cl)=C(Cl)C1(Cl)C2(Cl)Cl (configuration not stated) | -5.0 | -10.5 | 9.7 | 0.8 | -2.3 | -2.7
Cc1c(C=C2C(=O)N(C)C(=S)N(C)C2=O)c2ccccc2n1CC(=O)NCC1CCCO1 (configuration not stated) | -8.3 | 42.7* | -0.8 | -1.1 | 1.7 | 0.7
O=C1C(=O)c2ccccc2-c2ccccc21 | -9.0 | 9.1 | 31.9 | 36.2* | 51.2* | 105.1*
C[C@@H]1CN([C@@H](C)CO)C(=O)CCCn2nncc2CO[C@H]1CN(C)C(=O)Oc1ccccc1 | · | -1.0 | -2.1 | -0.8 | -0.7 | -1.9
N#Cc1c(/N=C/c2c(O)n(Cc3ccco3)c(=O)[nH]c2=O)sc2c1CCCC2 | 42.7 | 22.3 | 4.7 | 6.9 | 2.5 | 66.8*
Cc1nc(C)c(C(=O)NN=Cc2ccc(N(CCCl)CCCl)cc2)s1 | -7.6 | -2.5 | -4.1 | 1.2 | -0.1 | -8.1
CN(C)C1C(=O)C(C(N)=O)=C(O)C2(O)C(=O)C3=C(O)c4c(O)cccc4C(C)(O)C3C(O)C12 (configuration not stated) | 16.5 | · | 8.2 | 6.3 | 51.8* | 52.9*
COc1cc2c(cc1OC)C(C1c3cc4c(cc3CCN1C)OCO4)OC2=O (configuration not stated) | -4.7 | 4.6 | 5.1 | 1.5 | 2.2 | 0.4
CC12C(C(=O)O)C1(c1ccccc1)C2C(=O)O (configuration not stated) | -5.3 | 4.6 | 0.8 | 3.6 | -0.1 | 1.1
Cc1nc2c(=O)n(C)c(=O)nc-2n(C)n1 | 0.0 | 2.9 | 29.2 | 78.6* | 73.3* | 128.4*
COC(=O)N1Cc2ccccc2-n2nncc2C1 | · | -2.0 | 2.4 | 1.6 | -1.3 | 3.2
SMILES | Scp-1 inhibitor | Rpn11 block | SUMO1-SIM PPI | STEP block | LMPTP inh | DNMT1 inh
O=C(c1ccco1)N1Cc2ccccc2-n2nncc2C1 | · | -6.1 | -1.0 | -1.4 | -0.9 | 4.6
O=C1NC(=O)C(=Cc2ccco2)C(=O)N1 | 28.0 | -2.8 | 8.3 | 49.5* | 11.4 | 81.7*
O=c1c2ccccc2nc(-c2ccccc2)n1-c1ccccc1 | -11.4 | -4.2 | 2.5 | -1.7 | -1.6 | 1.5
O=C1NC(=O)C(C2CCOC2=O)N1 (configuration not stated) | · | -4.8 | -4.3 | 1.6 | -0.6 | 2.0
COc1ccc(OC)c(N2C(=O)NC(=O)/C(=C/c3ccc([N+](=O)[O-])s3)C2=O)c1 | 5.4 | 21.9 | 47.2* | 4.7 | 3.9 | 20.9
CC[N+]12CCC(CC1)C(=C(c1ccccc1)c1ccccc1)C2 | 9.5 | -3.7 | 0.6 | -1.5 | -1.5 | 4.4
Clc1ccc(C2NCCc3[nH]cnc32)cc1 (configuration not stated) | -11.1 | -1.1 | 40.9* | 1.8 | -2.5 | -4.3
O=C(O)CC1OCC=C2CN3CCC45C6=CC(=O)C(=O)C([N+](=O)[O-])=C6NC4C1C2CC35 (configuration not stated) | 20.6 | -4.0 | 30.3 | 17.5 | 14.6 | 58.2*
COc1ccc(CCN)cc1S(N)(=O)=O | · | · | 4.7 | · | -2.0 | ·
O=C1NC(=O)C(=Cc2ccc(Sc3ccccc3)o2)C(=O)N1 | 17.1 | 3.7 | -0.1 | 1.4 | -0.8 | 12.2
CCCCC1(CC)COP(=O)(OCC(Cl)(Cl)Cl)OC1 (configuration not stated) | -2.2 | -7.0 | 7.4 | -1.5 | -1.4 | 0.3
CCCCn1c(=O)c(C(=O)NCc2ccccc2Cl)c(O)c2ccccc21 | -9.4 | -3.6 | -2.2 | 2.3 | 2.4 | 1.1
C[C@]12CCC3[C@@H](CC[C@@H]4C[C@H](O)CC[C@]34C)[C@@H]1CCC2=O (some centres not stated) | -3.5 | -8.9 | 3.3 | 3.0 | -1.2 | 4.3
CCOC(=O)[C@]1(C#N)[C@@H]2C=CC(C(C)=O)=CN2[C@@H](C(N)=O)[C@@H]1c1ccsc1 | -4.8 | -7.6 | 66.7* | 3.9 | 0.2 | -4.7
COc1ccc(P2(=O)Nc3ccccc3N2)cc1 | 55.4* | 13.5 | -4.1 | 11.0 | 0.8 | 20.7
CCOC(=O)c1c(NS(=O)(=O)c2ccccc2)n(CCCOC)c2nc3ccccc3nc12 | 3.0 | 4.2 | 42.7* | -0.4 | 10.6 | 38.0
O=C1NC(=S)N(c2ccc(F)cc2)C(=O)/C1=C\c1ccoc1 | 74.0* | + | 75.1* | 42.5* | 45.9 | 85.3*
O=C1C(=O)c2cccc3cccc1c23 | -5.5 | 4.9 | -19.9 | -2.4 | -2.4 | -13.5
O=C(O)C1C(C(=O)O)C2(Cl)C(Cl)=C(Cl)C1(Cl)C2(Cl)Cl (configuration not stated) | -15.2 | -23.9 | 22.2 | 10.2 | 64.6* | 27.8

Assay outcomes as filed in PubChem.
